{"source": "ChEMBL document CHEMBL4610063", "about": "“Mangiferin: A promising natural xanthone from Mangifera indica for the control of acyclovir - resistant herpes simplex virus 1 infection” (Bioorg Med Chem, 2020)", "key": {"[1]": {"test_system": "Human alphaherpesvirus 1", "experiment": "Antiviral activity against ACV-sensitive Herpes simplex virus 1 KOS infected in African green monkey Vero cells assessed as inhibition of viral infection at 3.12 ug/ml measured after 72 hrs by crystal violet staining based plaque reduction assay relative to control", "assay_type": "functional", "conditions": "Human alphaherpesvirus 1, strain KOS", "summary_of_the_method": "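Vero monolayers infected with HSV-1 KOS (10^5 PFU/mL) with mangiferin (3.12, 6.25, 12.5, 25 μg/mL) added at infection (0 h). Overlay of nutrient agarose with 25 mM MgCl2; plaques counted after 72 h at 37 °C, 5% CO2, fixed in 20% formaldehyde/PBS and stained with 0.5% crystal violet. %VI versus virus control; triplicate experiments.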"}, "[2]": {"test_system": "Human alphaherpesvirus 1", "experiment": "Antiviral activity against ACV-sensitive Herpes simplex virus 1 KOS infected in African green monkey Vero cells assessed as suppression of viral replication by measuring reduction in ICP4 production at 12.5 ug/ml measured after 24 hrs by immunofluorescence assay relative to control", "assay_type": "functional, strain KOS", "set-up": "scale not given: the % may be the effect or the level left", "summary_of_the_method": "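Vero cells on coverslips infected with HSV-1 KOS and given mangiferin 1.56–12.5 μg/mL at 0 h. At 24 h cells fixed in cold acetone, blocked with skim milk, stained with mouse anti-ICP4 and FITC anti-mouse IgG; 100 cells per coverslip scored by fluorescence microscopy. Inhibition relative to infected untreated cells; duplicate independent experiments.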"}, "[3]": {"test_system": "Human alphaherpesvirus 1", "experiment": "Antiviral activity against ACV-resistant Herpes simplex virus 1 AR-29 infected in African green monkey Vero cells assessed as inhibition of viral adsorption at 12.5 ug/mL preincubated for 30 mins and measured after 1 hr by plaque reduction assay relative to control", "assay_type": "functional", "conditions": "Human alphaherpesvirus 1, AR-29, Vero", "summary_of_the_method": "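Vero cells pre-chilled 30 min at 4 °C, then given mangiferin (3.12–25 μg/mL) together with HSV-1 AR-29 (10^5 PFU/mL) for 1 h adsorption at 4 °C. Plaque reduction assay follows: nutrient agarose overlay with 25 mM MgCl2, 72 h at 37 °C/5% CO2, formaldehyde fixation, crystal violet stain. %VI = [1 − PFU treated/PFU virus control] × 100.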"}}, "data": [{"smiles": "O=c1c2cc(O)c(O)cc2oc2cc(O)c([C@@H]3O[C@H](CO)[C@@H](O)[C@H](O)[C@H]3O)c(O)c12", "note": "[MANGIFERIN]", "values": [{"measurement": "inhibition at 3.12 µg/mL", "setting": "[1]", "result": 37.5, "unit": "%"}, {"measurement": "Activity", "setting": "[2]", "result": 29.6, "unit": "%"}, {"measurement": "inhibition at 12.5 µg/mL", "setting": "[3]", "result": 71.3, "unit": "%"}]}]}
